# Assay results published in ChEMBL document CHEMBL1154067, “Antiviral and cytotoxic activities of aminoarylazo compounds and aryltriazene derivatives” (Bioorg Med Chem, 2009).
# Calls of active or inactive are those of the source. No rule for the calls is given here.
# System: Coxsackievirus B2
# Assay: Antiviral activity against Coxsackie virus type B2 virus infected in african green monkey Vero-76 cells after 3 days by plaque reduction assay
# Type: functional, organism-based
# Settings: Enterovirus B, Vero 76, 72 h
# Outline: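 Vero 76 cells seeded at 2 × 10^5 cells/well, grown overnight to confluence at 37 °C in 5% CO2, then infected at 50–100 PFU/well. Unadsorbed virus removed. Overlay of DMEM with 1% inactivated FCS and 0.75% methylcellulose, with or without serial compound dilutions. After 3 days at 37 °C, fixed and stained with crystal violet in PBS/50% ethanol; plaques counted. EC50 is the concentration reducing plaque number by 50%.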
row,SMILES,EC50 [µM]
1,O=[N+]([O-])c1ccc(/N=N/N2CCCC2)cc1,> 90
2,CCOC(=O)N1CCN(/N=N/c2ccccc2)CC1,30
3,O=c1cccc2n1CC1CC2CN(/N=N/c2cccc([N+](=O)[O-])c2)C1 (stereo not given),> 90
4,CN1CCN(/N=N/c2cc(F)ccc2F)CC1,71
5,O=[N+]([O-])c1cccc(/N=N/N2CCCC2)c1,> 80

# System: not listed separately
# Assay: Cytotoxicity against hamster BHK21 cells assessed as reduction in cell viability after 48 to 96 hrs by MTT assay
# Type: cell-based, Mesocricetus auratus, BHK-21
# Settings: bhk-21
# Outline: (§1)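 Mock-infected cells in maintenance medium, MDBK at 6 × 10^5 and BHK at 1 × 10^6 cells/mL initial density, with or without serial compound dilutions. Run in parallel with antiviral assays. Viability by MTT after 48–96 h at 37 °C, 5% CO2. CC50 = concentration reducing viability 50%.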
row,SMILES,CC50 [µM]
1,O=[N+]([O-])c1ccc(/N=N/N2CCCC2)cc1,≥ 100
2,CCOC(=O)N1CCN(/N=N/c2ccccc2)CC1,> 100
3,O=c1cccc2n1CC1CC2CN(/N=N/c2cccc([N+](=O)[O-])c2)C1 (stereo not given),> 100
4,CN1CCN(/N=N/c2cc(F)ccc2F)CC1,> 100
5,O=[N+]([O-])c1cccc(/N=N/N2CCCC2)c1,42

# System: Vesicular stomatitis virus
# Assay: Antiviral activity against Vesicular stomatitis virus after 2 days by plaque reduction assay
# Type: functional, organism-based
# Settings: not given
row,SMILES,Activity
1,O=[N+]([O-])c1ccc(/N=N/N2CCCC2)cc1,inactive
2,CCOC(=O)N1CCN(/N=N/c2ccccc2)CC1,inactive
3,O=c1cccc2n1CC1CC2CN(/N=N/c2cccc([N+](=O)[O-])c2)C1 (stereo not given),inactive
4,CN1CCN(/N=N/c2cc(F)ccc2F)CC1,inactive
5,O=[N+]([O-])c1cccc(/N=N/N2CCCC2)c1,inactive

# System: Yellow fever virus
# Assay: Antiviral activity against Yellow fever virus infected in BHK-21 cells assessed as inhibition of virus-induced cytopathicity after 3 to 4 days by MTT assay
# Type: functional, organism-based
# Settings: not given
row,SMILES,EC50 [µM]
1,O=[N+]([O-])c1ccc(/N=N/N2CCCC2)cc1,> 100
2,CCOC(=O)N1CCN(/N=N/c2ccccc2)CC1,> 100
3,O=c1cccc2n1CC1CC2CN(/N=N/c2cccc([N+](=O)[O-])c2)C1 (stereo not given),> 100
4,CN1CCN(/N=N/c2cc(F)ccc2F)CC1,50
5,O=[N+]([O-])c1cccc(/N=N/N2CCCC2)c1,> 42

# System: Human immunodeficiency virus 1
# Assay: Antiviral activity against HIV1 infected in human MT4 cells assessed as inhibition of virus-induced cytopathicity after 4 days by MTT assay
# Type: functional, organism-based
# Settings: not given
row,SMILES,inhibition
1,O=[N+]([O-])c1ccc(/N=N/N2CCCC2)cc1,inactive
2,CCOC(=O)N1CCN(/N=N/c2ccccc2)CC1,inactive
3,O=c1cccc2n1CC1CC2CN(/N=N/c2cccc([N+](=O)[O-])c2)C1 (stereo not given),inactive
4,CN1CCN(/N=N/c2cc(F)ccc2F)CC1,inactive
5,O=[N+]([O-])c1cccc(/N=N/N2CCCC2)c1,inactive

# System: Poliovirus 1
# Assay: Antiviral activity against Human poliovirus 1 strain Sabin after 2 days by plaque reduction assay
# Type: functional
# Settings: Enterovirus C, 48 h
row,SMILES,EC50 [µM]
1,O=[N+]([O-])c1ccc(/N=N/N2CCCC2)cc1,15
2,CCOC(=O)N1CCN(/N=N/c2ccccc2)CC1,> 90
3,O=c1cccc2n1CC1CC2CN(/N=N/c2cccc([N+](=O)[O-])c2)C1 (stereo not given),> 90
4,CN1CCN(/N=N/c2cc(F)ccc2F)CC1,> 100
5,O=[N+]([O-])c1cccc(/N=N/N2CCCC2)c1,30

# System: Mammalian orthoreovirus 1
# Assay: Antiviral activity against Reovirus-1 infected in BHK-21 cells assessed as inhibition of virus-induced cytopathicity after 3 to 4 days by MTT assay
# Type: functional, organism-based
# Settings: Mammalian orthoreovirus 1, BHK-21
# Outline: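 BHK-21 cells seeded at 5 × 10^4 cells/well, grown overnight to confluent monolayers at 37 °C in 5% CO2, then infected at m.o.i. 0.01 in serum-free medium. One hour later, MEM Earle's with 1% final inactivated FCS added, with or without serial compound dilutions. Viability read by MTT after 3–4 days at 37 °C. EC50 is the concentration giving 50% protection from cytopathogenicity.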
row,SMILES,EC50 [µM]
1,O=[N+]([O-])c1ccc(/N=N/N2CCCC2)cc1,> 100
2,CCOC(=O)N1CCN(/N=N/c2ccccc2)CC1,> 100
3,O=c1cccc2n1CC1CC2CN(/N=N/c2cccc([N+](=O)[O-])c2)C1 (stereo not given),80
4,CN1CCN(/N=N/c2cc(F)ccc2F)CC1,30
5,O=[N+]([O-])c1cccc(/N=N/N2CCCC2)c1,> 42

# System: Vero
# Assay: Cytotoxicity against african green monkey Vero 76 cells by crystal violet staining
# Type: cell-based
# Settings: chlorocebus sabaeus, vero
# Outline: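 Mock-infected Vero 76 seeded at 4 × 10^5 cells/mL, run in parallel with plaque assays, with or without serial compound dilutions. Cell number of monolayers determined by crystal violet staining. CC50 = concentration reducing viable cell number 50%.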
row,SMILES,CC50 [µM]
1,O=[N+]([O-])c1ccc(/N=N/N2CCCC2)cc1,90
2,CCOC(=O)N1CCN(/N=N/c2ccccc2)CC1,90
3,O=c1cccc2n1CC1CC2CN(/N=N/c2cccc([N+](=O)[O-])c2)C1 (stereo not given),90
4,CN1CCN(/N=N/c2cc(F)ccc2F)CC1,≥ 100
5,O=[N+]([O-])c1cccc(/N=N/N2CCCC2)c1,80

# System: Vaccinia virus
# Assay: Antiviral activity against Vaccinia virus after 3 days by plaque reduction assay
# Type: functional, organism-based
# Settings: Orthopoxvirus vaccinia
row,SMILES,Activity
1,O=[N+]([O-])c1ccc(/N=N/N2CCCC2)cc1,inactive
2,CCOC(=O)N1CCN(/N=N/c2ccccc2)CC1,inactive
3,O=c1cccc2n1CC1CC2CN(/N=N/c2cccc([N+](=O)[O-])c2)C1 (stereo not given),inactive
4,CN1CCN(/N=N/c2cc(F)ccc2F)CC1,inactive
5,O=[N+]([O-])c1cccc(/N=N/N2CCCC2)c1,inactive

# System: Human alphaherpesvirus 1
# Assay: Antiviral activity against HSV1 infected in Vero-76 cells after 3 days by plaque reduction assay
# Type: functional, organism-based
# Settings: Human alphaherpesvirus 1, Vero 76, 72 h
row,SMILES,EC50 [µM]
1,O=[N+]([O-])c1ccc(/N=N/N2CCCC2)cc1,> 90
2,CCOC(=O)N1CCN(/N=N/c2ccccc2)CC1,> 90
3,O=c1cccc2n1CC1CC2CN(/N=N/c2cccc([N+](=O)[O-])c2)C1 (stereo not given),> 90
4,CN1CCN(/N=N/c2cc(F)ccc2F)CC1,64
5,O=[N+]([O-])c1cccc(/N=N/N2CCCC2)c1,> 80

# System: Respiratory syncytial virus
# Assay: Antiviral activity against Respiratory syncytial virus A2 infected in Vero-76 cells after 5 days by plaque reduction assay
# Type: functional, organism-based
# Settings: human respiratory syncytial virus, A2, Vero 76, 120 h
row,SMILES,EC50 [µM]
1,O=[N+]([O-])c1ccc(/N=N/N2CCCC2)cc1,60
2,CCOC(=O)N1CCN(/N=N/c2ccccc2)CC1,> 90
3,O=c1cccc2n1CC1CC2CN(/N=N/c2cccc([N+](=O)[O-])c2)C1 (stereo not given),≥ 90
4,CN1CCN(/N=N/c2cc(F)ccc2F)CC1,> 100
5,O=[N+]([O-])c1cccc(/N=N/N2CCCC2)c1,8

# System: MT4
# Assay: Cytotoxicity against human MT4 cells after 96 hrs by MTT assay
# Type: cell-based
# Settings: mt4, 96 h
# Outline: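 Exponentially growing mock-infected MT-4 seeded at 1 × 10^5 cells/mL in RPMI-1640 with 10% FCS, penicillin and streptomycin. Incubated with or without serial compound dilutions at 37 °C, 5% CO2. Viability by MTT after 96 h. CC50 = concentration reducing viability 50%.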
row,SMILES,CC50 [µM]
1,O=[N+]([O-])c1ccc(/N=N/N2CCCC2)cc1,≥ 100
2,CCOC(=O)N1CCN(/N=N/c2ccccc2)CC1,100
3,O=c1cccc2n1CC1CC2CN(/N=N/c2cccc([N+](=O)[O-])c2)C1 (stereo not given),> 100
4,CN1CCN(/N=N/c2cc(F)ccc2F)CC1,> 100
5,O=[N+]([O-])c1cccc(/N=N/N2CCCC2)c1,66

# System: not listed separately
# Assay: Cytotoxicity against MDBK cells after 48 to 96 hrs by MTT assay
# Type: cell-based, Bos taurus
# Settings: cattle, mdbk
# Outline: as §1
row,SMILES,CC50 [µM]
1,O=[N+]([O-])c1ccc(/N=N/N2CCCC2)cc1,> 100
2,CCOC(=O)N1CCN(/N=N/c2ccccc2)CC1,> 100
3,O=c1cccc2n1CC1CC2CN(/N=N/c2cccc([N+](=O)[O-])c2)C1 (stereo not given),> 100
4,CN1CCN(/N=N/c2cc(F)ccc2F)CC1,> 100
5,O=[N+]([O-])c1cccc(/N=N/N2CCCC2)c1,> 100
